Screens from PubChem BioAssay.
Efflux pump mplx = inhibitors of Candida efflux pumps in yeast, primary screen, S. cerevisiae, Nile Red, multiplex. S. cerevisiae Candida pump triplex. inhibition, % at 10 µM. 330,000 tested, 0.44% active. AID 485275, 2010;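 active means plate passing quality check with inhibition over a set limit, or well fluorescence over plate mean plus 4 SD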;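 further: Nile Red retained in pooled yeast measured as flow cytometry median fluorescence; 0% = buffer negative control and 100% = Enniatin B positive control; higher means more Nile Red kept so more efflux inhibition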
AHR act = AHR activators, primary screen, cell-based, luminescence, luciferase reporter, human. Aryl hydrocarbon receptor (Homo sapiens), P35869. AHR-responsive luciferase reporter cells. activation, % at 5 µM. 320,000 tested, 2.5% active; in the data active means activation above about 47%;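 further: 0% = vehicle wells and 100% = reference agonist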
H9c2 TAG inh = inhibitors of triacylglycerol accumulation, primary screen, cell-based, uHTS, fluorescence, H9c2 | H9c2 cells, Nile Red lipid (TAG) fluorescence; cells loaded with 200 µM oleic acid | inhibition, % at 12.5 µM | 230,000 tested, 0.66% active;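 active means pattern-corrected inhibition of lipid staining of at least 50% with the nuclear-stain viability signal not falling by more than 50%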;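 further: 0% = DMSO wells and 100% = triacsin C control wells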
TbMetRS inhib = T. brucei MetRS inhibitors, primary screen, biochemical, luminescence | methionyl-tRNA synthetase (Trypanosoma brucei brucei) | purified T. brucei MetRS, ATP depletion, Kinase-Glo luminescence | inhibition, % at 11.9 µM | 360,000 tested, 0.4% active | AID 624268, 2012;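 active means inhibition above a per-plate cutoff of the control wells' mean inhibition plus 3 SD, cut at about 5.5% in these data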;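 further: 0% = DMSO wells median and 100% = median of wells with control inhibitor compound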
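Test system – parasite MetRS enzyme · Reagent – substrates ATP, L-methionine and bulk Escherichia coli tRNA · Doses – 11.9 µM compound single dose, 0.9% DMSO · Times – 15 min enzyme-compound preincubation, 2 h reaction, 10 min detection, 25 °C · Signal – Kinase-Glo luminescence, ATP depletion format · Controls – DMSO-only wells as low control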
SMARCA2 activ = SMARCA2 (BRM) function activators, primary screen, cell-based, luminescence, high throughput; activation, % at 9.1 µM; AID 652017, 2013; MG213 cells, MMTV-luciferase reporter, dexamethasone, overnight; 370,000 tested, 1% active; in the data active means activation above about 7.8%;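 further: 0% = vehicle wells and 100% = reference activator wells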
SMARCA2 act conf = SMARCA2 (BRM) function activators, confirmation, cell-based, luminescence, triplicate. shares compounds with SMARCA2 activ. MG213 cells, MMTV-luciferase with dexamethasone, overnight; MG213 cells expressing E1A, Rb sequestered; DMSO wells 0%, reference activator 100%. activation, % at 9.1 µM. 3,500 tested, 30% active. AID 652260, 2013;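 active means activation above its plate's cutoff, the mean activation of tested wells plus 3 SD, cut at about 7.9% in these data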
GAL4-VP16 Luc = GAL4-VP16 luciferase reporter activation, counter-screen for SMARCA2 (BRM) activator project, cell-based, pG5luc, luminescence, high throughput; HEK293 GAL4-VP16 pG5luc reporter; scaled: DMSO wells 0%, SAHA wells 100%; AID 686939, 2013; activation, % at 9.1 µM; shares compounds with SMARCA2 activ; 3,500 tested, 41% active;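 active means activation above the solvent-only control well mean plus 3 SD, averaged across control plates, cut at about 5.2% in these data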
The depositor's hits bear a star; . = no result given. Shown are actives, neighbours in structure and some others; about 4.1% of the full set was active somewhere.

SMILES | Efflux pump mplx | AHR act | H9c2 TAG inh | TbMetRS inhib | SMARCA2 activ | SMARCA2 act conf | GAL4-VP16 Luc
O=C(Oc1ccc2ccccc2c1)c1cncc(Br)c1 | 0.0 | -3.1 | . | -0.2 | 0.7 | . | .
CC(C)(C)C(=O)Nc1nnc(SCC(=O)Nc2ccc3c(c2)OCO3)s1 | -0.1 | 4.3 | . | -0.3 | 13.4* | -5.3 | 2.4
O=c1c2sc(-c3ccccc3)cc2nc2n1CCC2 | -0.1 | -22.0 | -5.8 | 0.2 | 9.9* | 2.4 | 3.7
CC(C)Sc1cc(N2CCCC2)nc(-c2ccc(F)cc2)n1 | 0.3 | 9.5 | 17.9 | -0.4 | -0.9 | . | .
CCCCNC(=O)C[C@@H]1C(=O)N2CCCC3=C2[C@@]1(C(=O)OCC)CCC3 | . | . | . | . | -2.6 | . | .
Cc1ccc2nc(NC(=O)CCNS(=O)(=O)c3cccs3)sc2c1 | 0.0 | 3.6 | 22.8 | -0.8 | -0.6 | . | .
Nc1c(C(=O)Nc2ccc(F)cc2)sc(=S)n1-c1ccccc1F | -0.1 | -0.2 | -7.3 | -0.3 | 8.4* | 0.9 | 3.4
O=[N+]([O-])c1cnccc1Nc1ccccc1 | -0.1 | -2.8 | 9.1 | -0.5 | 6.5 | . | .
O=C(Cc1csc(Nc2nc(=S)[nH]c3ccccc23)n1)NCCCN1CCN(c2ccccc2F)CC1 | 0.0 | 16.3 | 32.9 | -1.3 | 15.3* | 9.6* | 2.2
COc1ccc(S(=O)(=O)N2CCCC2)cc1NC(=O)c1ccccc1 | -0.1 | 0.2 | . | -0.4 | 8.1* | 0.3 | 1.6
Cc1[nH]c2ccccc2c1/C=C/c1cc[n+](C)cc1 | . | . | -68.4 | -0.5 | -1.3 | . | .
CC1(C)Cc2c(c(-c3ccco3)nc3sc4c(NCCCO)ncnc4c23)CO1 | 0.1 | 2.6 | 22.5 | -0.9 | 10.0* | 14.9* | 1.4
COc1ccc(Cl)cc1C(=O)Nc1ccc2c(c1)OCCO2 | 0.1 | . | -7.6 | -0.6 | 3.2 | . | .
COc1ccc(C2CC(=O)C(c3cccc(Cl)c3)=CN2Cc2ccccc2)cc1 (stereo not drawn) | . | . | . | . | -1.9 | . | .
O=c1c2cc([N+](=O)[O-])ccc2sn1-c1ccccc1 | . | . | -5.2 | -1.3 | -0.3 | . | .
CCn1cc(C(=O)N2CCCC(N3CCN(c4ccccc4C)CC3)C2)cn1 (stereo not drawn) | 0.4 | 0.8 | . | -0.1 | 12.4* | -3.6 | 0.7
CCOC(=O)c1cn2nc(Oc3ccc(C)cc3)ccc2n1 | 0.0 | 17.6 | 1.3 | 0.1 | 14.6* | 2.3 | 2.4
Cc1ccc(C(=O)Nc2ccc3c(c2)OCO3)cc1S(=O)(=O)N1CCOCC1 | 0.3 | 33.5 | 17.0 | 0.4 | 1.2 | . | .
C=CCN1[C@H](CC(C)C)COc2cccc(F)c2S1(=O)=O | . | . | . | . | -1.5 | . | .
COc1ccc([C@H]2CC(=O)C=C(c3ccc4c(c3)OCCO4)C2)cc1 | 0.4 | 5.0 | -46.8 | -0.2 | 8.3* | 2.2 | 1.9
O=C1C(C=NCCCN2CCCC2=O)=C(O)c2ccccc21 | 0.0 | 11.5 | . | 0.3 | 8.5* | 7.1 | 5.7*
CC(=O)Nc1cccc(NC(=O)CSc2ncc(C(=O)Nc3ccccc3)c(=O)n2C)c1 | 0.0 | 16.2 | 1.3 | 0.0 | 12.1* | 28.4* | 1.6
Cc1cc(C)nc(NC(=O)/C=C/c2ccc3c(c2)OCO3)c1 | 0.2 | 5.0 | . | -0.9 | 11.2* | 9.9* | 8.4*
COc1ccccc1CC(=O)N1CCC(CCC(=O)NC2CC2)CC1 | 0.2 | 1.6 | . | 0.1 | 8.8* | -2.8 | 1.4
COc1cccc(C2(c3cccc(OC)c3)CC2C(=O)Nc2cccc3ccccc23)c1 (stereo not drawn) | 0.1 | 17.8 | . | 1.1 | 9.6* | -7.2 | 0.8
